High-throughput results (PubChem)
An excerpt weighted towards active compounds, which were near 3.5% of everything screened.
esBAF inh = blocks esBAF chromatin remodeling in mouse ES cells; Bmi1-luciferase knock-in reporter, 24 h; 100% = twice the neutral-well signal; reporter increase, % at 12.5 µM; hit rate 2% among 350,000; AID 602393; in the data active = activation above about 40%; inconclusive = no clear call, values can overlap the other calls;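 also: 0% = median of the plate's neutral control wells and 100% = double that signal; a rise in the Bmi1 reporter signal indicates esBAF inhibition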
Wnt bcat act = Wnt/beta-catenin pathway activation | hit rate 1.2% among 300,000 | Wnt/beta-catenin reporter cell assay, activator, plate reader | activation, % at 9.35 µM; in the data active = activation above about 30%, passing the limit was not always enough; inconclusive = no clear call, values can overlap the other calls;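 also: 0% = neutral control wells and 100% = positive control wells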
MITF TRPM1 HTS = MITF TRPM1 promoter activation in melanoma cells. SK-MEL-5 TRPM1-promoter luciferase, 24 h; % of positive control, neutral wells = 0. activation, % at 12.5 µM. hit rate 0.75% among 300,000;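 active = mean activation of at least 80% with every replicate also reaching 80%; inconclusive = mean reaches 80% but some replicate falls short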;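 also: 0% = neutral control wells and 100% = parthenolide positive control wells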
Cneo AK release = Cryptococcus neoformans lysis via adenylate kinase release; C. neoformans lysis, adenylate kinase release luminescence, 4 h; normalised: neutral wells 0, clomiphene wells 100; lysis activity, % at 15 µM; hit rate 0.2% among 360,000;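 active = mean lysis activity across replicates of at least 80%, whatever share of replicates individually reach that level; inactive = mean lysis activity below 80%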
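Test system: log-phase Cryptococcus neoformans yeast cells. Input: 5 × 10^6 yeast cells/mL. Medium: fresh YPD growth medium. Doses: single dose. Incubation: static 4 h at 37 °C with compound, 1 h detection. Measured by: luminescent adenylate kinase detection reagent. Read-out: signal increase indicating cell lysis. Benchmarks: Clomiphene.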
ERAP1 inh = blocks human ERAP1 aminopeptidase activity. recombinant ERAP1, Leu-AMC fluorescence, 60 min. inhibition, % at 10.7 µM. hit rate 0.15% among 340,000;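 active = mean replicate inhibition of at least 30%, or all replicates individually reaching that 30% level; inactive = mean below 30% and not every replicate reaching it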;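 also: 0% = neutral control wells and 100% = L-leucinethiol positive control wells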
Target sequence (Q9NZ08 whole entry, looked up): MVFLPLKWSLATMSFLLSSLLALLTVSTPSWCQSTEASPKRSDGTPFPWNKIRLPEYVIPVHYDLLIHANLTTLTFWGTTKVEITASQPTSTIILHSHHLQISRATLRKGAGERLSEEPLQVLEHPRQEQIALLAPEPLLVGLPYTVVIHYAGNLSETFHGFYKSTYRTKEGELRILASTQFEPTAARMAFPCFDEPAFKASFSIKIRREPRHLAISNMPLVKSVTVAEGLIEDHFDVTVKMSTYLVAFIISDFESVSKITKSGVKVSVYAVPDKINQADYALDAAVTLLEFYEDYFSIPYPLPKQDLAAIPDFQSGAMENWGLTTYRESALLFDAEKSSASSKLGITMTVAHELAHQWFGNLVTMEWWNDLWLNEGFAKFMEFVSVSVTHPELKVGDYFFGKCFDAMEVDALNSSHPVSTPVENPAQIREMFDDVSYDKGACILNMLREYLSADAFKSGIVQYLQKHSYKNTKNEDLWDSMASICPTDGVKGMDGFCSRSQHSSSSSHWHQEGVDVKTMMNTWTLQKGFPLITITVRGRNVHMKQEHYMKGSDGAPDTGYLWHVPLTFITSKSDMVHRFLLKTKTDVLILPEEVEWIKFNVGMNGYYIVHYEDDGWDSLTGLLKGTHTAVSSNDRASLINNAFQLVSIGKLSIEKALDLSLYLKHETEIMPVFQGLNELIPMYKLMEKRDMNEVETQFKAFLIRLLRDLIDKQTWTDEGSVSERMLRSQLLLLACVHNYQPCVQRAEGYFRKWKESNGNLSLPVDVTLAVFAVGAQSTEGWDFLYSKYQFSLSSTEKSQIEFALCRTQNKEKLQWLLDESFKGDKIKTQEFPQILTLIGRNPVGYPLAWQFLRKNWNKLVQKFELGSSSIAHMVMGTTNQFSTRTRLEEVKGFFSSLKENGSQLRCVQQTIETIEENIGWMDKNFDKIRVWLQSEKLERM
HIV Env fusion = inhibitors of HIV Env-mediated cell fusion | AID 651610 | HeLa-JRFL Env/CEM21 cell fusion, luciferase | inhibition, % at 12.3 µM | hit rate 1.1% among 360,000;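 active = mean replicate inhibition score of at least 50 and every replicate individually at or above 50; inconclusive = only one of the two criteria met; inactive = mean below 50 and not all replicates reaching 50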;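 also: 0% = plate neutral controls and 100% = maraviroc near 300 nM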
An asterisk follows results filed as active; ? = inconclusive; . = no result shown; [ ] = another dose, or the depositor's remark.

SMILES	esBAF inh	Wnt bcat act	MITF TRPM1 HTS	Cneo AK release	ERAP1 inh	HIV Env fusion
Clc1cccc(CNc2ccn3nc(-c4ccc(OCc5ccccc5)cc4)cc3n2)c1	17	1	.	-17	-1	47
O=C(c1ccccc1)c1ccc(OCC(O)CN2CCN(S(=O)(=O)N3CCCCC3)CC2)cc1 (stereo unspecified)	3	.	-17	0	.	60*
Cc1cc(NS(=O)(=O)c2ccc(NC(=O)/C=C/c3ccc(Br)cc3)cc2)no1	5	-5	-2	-3	0	-13
Oc1ccc(-c2cn3c(n2)SCC3)cc1	2	.	19	-2	.	.
O=C(NCCc1ccc(Cl)cc1)c1ccc2nc(N3CCOCC3)sc2c1	2	0	-3	0	0	9
CCN(C[C@H]1[C@H](c2ccccc2)[C@H](CO)N1C(=O)COC)S(C)(=O)=O	-1	.	.	14	1	.
Cc1ccc(CSc2nnc(-c3ccccn3)n2C)cc1	27	10	.	3	.	-91
C[C@H]1CN([C@@H](C)CO)C(=O)c2cc(NC(=O)CCCN(C)C)ccc2O[C@H]1CN(C)Cc1ccccc1	-2	.	.	-6	1	1[16.7 µM]
Cc1ccccc1-c1nnc(-c2ccc(Br)cc2)o1	69*	44*	.	.	.	-279
C[C@H]1CN([C@@H](C)CO)S(=O)(=O)c2ccc(C#CCN(C)C)cc2O[C@@H]1CN(C)Cc1ccccc1	2	.	.	3	-2	-27[16.7 µM]
CCCC12CN3CCN(CC(C3)/C1=N\NC(=O)c1ccc(F)cc1)C2	17	12	3	.	-3	-11
O=[N+]([O-])c1ncccc1OCc1ccc(Cl)c(Cl)c1	67*	18	67	4	2	-6
C[C@H](CO)N1C[C@H](C)[C@H](CN(C)Cc2ccccc2)Oc2c(NC(=O)Nc3ccc4c(c3)OCO4)cccc2C1=O	-2	.	.	-7	3	65*[16.7 µM]
COc1ccc(CN(C)C[C@@H]2Oc3ccc(NS(C)(=O)=O)cc3CC(=O)N([C@@H](C)CO)C[C@H]2C)cc1	-5	.	.	2	2	4[16.7 µM]
S=c1nc(Cc2ccccc2)[nH]c2ccccc12	15	-1	-7	1	-3	10
CCN1C(=O)/C(=C\N(C(C)=O)c2ccccc2)OC1=S	45*	.	6	0	.	.
O=C(O)c1ccccc1-c1ccccc1C(=O)Nc1ccc2c(c1)CCC2	-1	1	-4	-1	.	4
Cc1c2c(n3c(nc4ccccc43)c1C#N)N(CCCN(C)C)CC2	.	0	-6	.	71*	6
COc1ccc(NC(=O)N(C)C[C@@H]2Oc3ccc(NC(=O)CCN4CCOCC4)cc3C(=O)N([C@H](C)CO)C[C@H]2C)cc1	6	.	.	4	-1	-11[16.7 µM]
Cc1ccc(/C=N/NC(=O)c2cccs2)cc1[N+](=O)[O-]	.	40*	117*	4	.	-309
CC(C)CNC(=O)[C@@H]1c2ccccc2C(=O)N(CC23CC4CC(CC(C4)C2)C3)[C@H]1c1ccc(CO)cc1	.	.	.	-3	0	61*[16.7 µM]
C[C@@H]1CN([C@H](C)CO)C(=O)c2cc(C#CCN(C)C)cnc2O[C@@H]1CN(C)C(=O)CCN1CCCCC1	-1	.	.	-10	4	-18[16.7 µM]
Oc1ccc(NCc2ccccc2OCc2ccccc2)cc1	.	39*	-7	.	-2	5
O=C1[C@H](Cc2ccccc2)NCCCC[C@@H](c2ccc(Cl)cc2)N1Cc1ccc(Cl)cc1	-7	-4	5	18	1	-19
CCOC(=O)C(=O)Nc1ccc2c(c1)OCO2	-2	3	.	3	.	-10
C(=N\n1cnnc1)/c1ccccc1OCCOc1ccccc1	61*	3	36	0	.	.
O=C(/C=C/c1ccco1)c1cccnc1	.	0	-6	.	1	-4
